This is an account of results in PMC9890357 (Food Science of Animal Resources, 2023).

In one data set the test system is ACE. The settings on record: peptides with C-terminal Tyr residues; ref Chen et al., 2009; Erdmann et al., 2006; Ko et al., 2012; Liu et al., 2021; Yu et al., 2019; cited from earlier work.
For data set [1] the following is noted: synthetic ACE inhibitor drugs; ref Lee and Hur, 2017; cited from earlier work.
For data set [2], the target named is ACE (angiotensin I-converting enzyme) (Homo sapiens, UniProt P12821). As to the kind of experiment: ACE inhibition activity. It counts as biochemical. The method, boiled down:
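Commercial ACE kit-WST run according to the manufacturer's protocol. The test compound was a peptide purified from an alcalase hydrolysate of velvet antler (<5 kDa ultrafiltration fraction, then Sephadex G-25, then reverse-phase HPLC) and lyophilized. Results are reported as mean±SD. Groups were compared by one-way ANOVA with Duncan's multiple range test, with significance at p<0.05.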

No end group written: not given here.

ACE (angiotensin I-converting enzyme), sequence (P12821 30-1306, species assumed): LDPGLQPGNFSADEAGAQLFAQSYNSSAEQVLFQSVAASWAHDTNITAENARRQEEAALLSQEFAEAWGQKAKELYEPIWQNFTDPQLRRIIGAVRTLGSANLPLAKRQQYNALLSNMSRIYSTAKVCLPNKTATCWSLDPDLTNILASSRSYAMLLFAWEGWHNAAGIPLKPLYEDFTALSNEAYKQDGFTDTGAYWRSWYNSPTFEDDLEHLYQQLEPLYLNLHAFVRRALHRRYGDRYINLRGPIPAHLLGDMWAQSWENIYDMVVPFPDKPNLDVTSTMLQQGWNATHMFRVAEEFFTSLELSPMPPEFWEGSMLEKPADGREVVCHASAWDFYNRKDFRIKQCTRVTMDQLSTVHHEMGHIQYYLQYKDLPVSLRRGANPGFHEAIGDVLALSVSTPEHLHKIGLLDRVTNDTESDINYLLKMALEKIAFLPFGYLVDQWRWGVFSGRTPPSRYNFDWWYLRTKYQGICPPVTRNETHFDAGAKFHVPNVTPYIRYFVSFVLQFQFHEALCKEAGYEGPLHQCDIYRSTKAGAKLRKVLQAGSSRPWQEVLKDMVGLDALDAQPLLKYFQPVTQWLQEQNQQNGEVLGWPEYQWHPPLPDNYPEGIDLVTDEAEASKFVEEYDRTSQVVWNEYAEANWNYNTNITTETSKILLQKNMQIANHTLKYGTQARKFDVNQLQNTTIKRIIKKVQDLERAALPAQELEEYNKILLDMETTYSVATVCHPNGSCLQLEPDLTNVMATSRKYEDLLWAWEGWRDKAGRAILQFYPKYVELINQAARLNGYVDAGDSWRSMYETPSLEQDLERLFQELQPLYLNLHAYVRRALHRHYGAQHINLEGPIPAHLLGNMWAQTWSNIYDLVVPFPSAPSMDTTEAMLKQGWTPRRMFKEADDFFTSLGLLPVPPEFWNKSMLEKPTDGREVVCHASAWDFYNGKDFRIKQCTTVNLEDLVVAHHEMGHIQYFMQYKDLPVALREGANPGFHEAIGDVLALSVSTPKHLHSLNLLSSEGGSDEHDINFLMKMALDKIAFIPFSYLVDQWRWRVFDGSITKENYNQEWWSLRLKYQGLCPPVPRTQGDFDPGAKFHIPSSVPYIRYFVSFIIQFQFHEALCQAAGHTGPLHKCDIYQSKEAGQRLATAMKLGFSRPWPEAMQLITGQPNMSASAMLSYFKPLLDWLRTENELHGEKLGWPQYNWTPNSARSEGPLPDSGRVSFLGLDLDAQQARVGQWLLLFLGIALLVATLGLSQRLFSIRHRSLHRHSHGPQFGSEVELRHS

Regarding Val-Tyr, in the data set with ACE, the “ACE inhibitory activity (in words)” value is on record as “potent ACE inhibitory activities”. Regarding Met-Tyr, in the data set with ACE, the “ACE inhibitory activity (in words)” value was “potent ACE inhibitory activities”. For the compound Ile-Tyr, in the data set on ACE, the “ACE inhibitory activity (in words)” value was “potent ACE inhibitory activities”. As for `C[C@H](CS)C(=O)N1CCC[C@H]1C(=O)O` [captopril], the side effects result in data set [1] was “headaches, insomnia, fatigue, and increased blood potassium levels”. For `CCOC(=O)[C@H](CCc1ccccc1)N[C@@H](C)C(=O)N1CCC[C@H]1C(=O)O` [enalapril], in data set [1], the side effects result is “headaches, insomnia, fatigue, and increased blood potassium levels”. As to Arg-Val-Tyr, the “ACE inhibitory activity (in words)” value in the data set on ACE was “potent ACE inhibitory activities”. For DNRYY [DNRYY, Asp-Asn-Arg-Tyr-Tyr], the IC50 in data set [2] came to 3.72 µM. Moreover, in data set [2] (read-out: ACE inhibition), the inhibition at 1.75 µM turned out to be 23.6%, the inhibition at 3.5 µM was found to be 48.1%, the inhibition at 7 µM worked out at 69.8% and the inhibition at 14 µM stood at 89.5%.

As for `CCOC(=O)[C@H](CCc1ccccc1)N[C@H]1CCc2ccccc2N(CC(=O)O)C1=O` [benazepril], the side effects result in data set [1] was “headaches, insomnia, fatigue, and increased blood potassium levels”.

The IC50 is the concentration at which inhibition is half-maximal. Low readings indicate greater potency, high ones weaker potency. The inhibition is the share of the control response that was lost under treatment.
